# Measured values taken from ChEMBL document CHEMBL1157190, “Design, synthesis, and anticonvulsant activity of N-phenylamino derivatives of 3,3-dialkyl-pyrrolidine-2,5-diones and hexahydro-isoindole-1,3-diones” (Bioorg Med Chem, 2008).
# Calls of active or inactive are those of the source. The calls are words filed in the database; no cut-off is given here.
# Legend:
# [1] = test system: Mus musculus; assay: Anticonvulsant activity in ip dosed CF1 albino mouse assessed as inhibition of subcutaneous pentylenetetrazole-induced electrical stimulus after 0.5 hr; format: functional
# Summary of the method: (§1)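 Male CF-1 mice injected intraperitoneally at 30, 100 and 300 mg/kg, suspended in 0.5% methylcellulose/water. MES or subcutaneous pentylenetetrazole challenge at 0.5 and 4 h; selected compounds also at 1 or 2 h.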
# [2] = Lipophilicity, log kw of compound by RP-HPLC; format: physicochemical
# Summary of the method: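 RP-HPLC on a C18 end-capped column at room temperature, with UV detection at 214 nm and uracil as the unretained marker. Capacity factor k = (tr − t0)/t0, from the mean of three measurement sets. log k extrapolated to 100% water (log k = log kw − Sφ) to give log kw.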
# [3] = test system: Mus musculus; assay: Anticonvulsant activity in ip dosed CF1 albino mouse assessed as inhibition of maximal electroshock-induced electrical stimulus at 300 mg/kg after 0.5 hr; format: functional, organism-based; set-up: dose 300 mg/kg; summary of the method: as §1
# [4] = test system: Mus musculus; assay: Anticonvulsant activity in ip dosed CF1 albino mouse assessed as inhibition of maximal electroshock-induced electrical stimulus at 300 mg/kg after 4 hrs; format: functional, organism-based; set-up: dose 300 mg/kg; summary of the method: as §1
# [5] = test system: Mus musculus; assay: Anticonvulsant activity in ip dosed CF1 albino mouse assessed as inhibition of subcutaneous pentylenetetrazole-induced electrical stimulus at 300 mg/kg after 4 hrs; format: functional, organism-based; set-up: dose 300 mg/kg; summary of the method: as §1
# [6] = test system: Mus musculus; assay: Neurotoxicity in ip dosed CF1 albino mouse at 300 mg/kg after 0.5 hr by rotarod test; format: toxicity, organism-based; set-up: dose 300 mg/kg, route intraperitoneal; conditions: in vivo
# Summary of the method: (§2)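 CF-1 mice given 30, 100 or 300 mg/kg ip in 0.5% methylcellulose/water, examined at 0.5 and 4 h. Rotorod test: neurotoxicity is the inability to keep equilibrium on the rod for a given time. Value is the minimum dose giving motor impairment; a dash means none at 300 mg/kg.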
# [7] = test system: Mus musculus; assay: Neurotoxicity in ip dosed CF1 albino mouse at 300 mg/kg after 4 hrs by rotarod test; format: toxicity, organism-based; set-up: dose 300 mg/kg, route intraperitoneal; conditions: in vivo; summary of the method: as §2
# [8] = test system: Mus musculus; assay: Anticonvulsant activity in ip dosed CF1 albino mouse assessed as inhibition of subcutaneous pentylenetetrazole-induced electrical stimulus at 300 mg/kg after 0.5 hr; format: functional, organism-based; set-up: dose 300 mg/kg; summary of the method: as §1
# [9] = test system: Mus musculus; assay: Anticonvulsant activity in ip dosed CF1 albino mouse assessed as inhibition of maximal electroshock-induced electrical stimulus after 0.5 hr; format: functional; summary of the method: as §1
# [10] = test system: Mus musculus; assay: Anticonvulsant activity in ip dosed CF1 albino mouse assessed as inhibition of maximal electroshock-induced electrical stimulus after 4 hrs; format: functional; summary of the method: as §1
# [11] = test system: Mus musculus; assay: Anticonvulsant activity in ip dosed CF1 albino mouse assessed as inhibition of subcutaneous pentylenetetrazole-induced electrical stimulus after 4 hrs; format: functional; summary of the method: as §1
# [12] = test system: Mus musculus; assay: Neurotoxicity in ip dosed CF1 albino mouse after 0.5 hr by rotarod test; format: toxicity, organism-based; conditions: in vivo; summary of the method: as §2
# [13] = test system: Mus musculus; assay: Neurotoxicity in ip dosed CF1 albino mouse after 4 hrs by rotarod test; format: toxicity, organism-based; conditions: in vivo; summary of the method: as §2
# [14] = test system: Rattus norvegicus; assay: Anticonvulsant activity in Sprague-Dawley rat assessed as protection against seizure at 30 mg/kg, po after 4 hrs by maximal electroshock test; format: functional
# Summary of the method: (§3)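 Male Sprague–Dawley rats; compound suspended in 0.5% methylcellulose/water and given orally at a fixed 30 mg/kg, four rats per time point. MES test run at 0.25, 0.5, 1, 2 and 4 h after dosing, with motor impairment checked in parallel. Read-out: number of rats of four protected.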
# [15] = test system: Rattus norvegicus; assay: Anticonvulsant activity in Sprague-Dawley rat assessed as protection against seizure at 30 mg/kg, po after 0.25 hr by maximal electroshock test; format: functional; summary of the method: as §3
# [16] = test system: Rattus norvegicus; assay: Anticonvulsant activity in Sprague-Dawley rat assessed as protection against seizure at 30 mg/kg, po after 0.5 hr by maximal electroshock test; format: functional; summary of the method: as §3
# [17] = test system: Rattus norvegicus; assay: Anticonvulsant activity in Sprague-Dawley rat assessed as protection against seizure at 30 mg/kg, po after 1 hr by maximal electroshock test; format: functional; summary of the method: as §3
# [18] = test system: Rattus norvegicus; assay: Anticonvulsant activity in Sprague-Dawley rat assessed as protection against seizure at 30 mg/kg, po after 2 hrs by maximal electroshock test; format: functional; summary of the method: as §3
# [19] = test system: Rattus norvegicus; assay: Anticonvulsant activity in Sprague-Dawley rat assessed as protection against seizure at 50 mg/kg, po after 0.5 hr by subcutaneous pentylenetetrazole test; format: functional
# Summary of the method: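 Male Sprague–Dawley rats dosed orally at 50 mg/kg as a 0.5% methylcellulose/water suspension, four animals per time point. Convulsant given subcutaneously at 0.25, 0.5, 1, 2 and 4 h after dosing; rotorod motor impairment assessed in parallel. Read-out: number of rats of four protected.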
Compound,log K [2],Activity [1],Activity [3],Activity [4],Activity [5],Activity [6],Activity [7],Activity [8],Activity [9],Activity [10],Activity [11],Activity [12],Activity [13],Activity [14],Activity [15],Activity [16],Activity [17],Activity [18],Activity [19]
O=C1C2CCCCC2C(=O)N1Nc1ccc(Cl)cc1 (stereo not given),2.224,100 mg/kg,inactive,inactive,inactive,Not Active,Not Active,–,–,–,–,–,–,–,–,–,–,–,–
O=C1C2CCCCC2C(=O)N1Nc1ccccc1Cl (stereo not given),2.162,–,inactive,inactive,inactive,Not Active,Not Active,inactive,–,–,–,–,–,–,–,–,–,–,–
CCC1(CC)CC(=O)N(Nc2ccc(C)cc2)C1=O,1.999,–,–,inactive,inactive,–,Not Active,inactive,300 mg/kg,–,–,100 mg/kg,–,–,–,–,–,–,–
CCC1(C)CC(=O)N(Nc2ccccc2Cl)C1=O (stereo not given),2.029,–,–,inactive,inactive,–,Not Active,inactive,300 mg/kg,–,–,300 mg/kg,–,–,–,–,–,–,–
O=C1C2CCCCC2C(=O)N1Nc1ccc(Cl)cc1Cl (stereo not given),2.425,–,–,–,inactive,–,–,inactive,–,100 mg/kg,–,300 mg/kg,300 mg/kg,–,–,–,–,–,–
CCCC1(C)CC(=O)N(Nc2ccc(Br)cc2)C1=O (stereo not given),2.403,300 mg/kg,–,–,–,–,–,–,100 mg/kg,300 mg/kg,–,300 mg/kg,300 mg/kg,inactive,–,–,–,–,–
CCCC1(C)CC(=O)N(Nc2cccc(Cl)c2)C1=O (stereo not given),2.401,300 mg/kg,–,inactive,inactive,–,Not Active,–,300 mg/kg,–,–,100 mg/kg,–,–,–,–,–,–,–
CCCCC1(C)CC(=O)N(Nc2ccccc2Cl)C1=O (stereo not given),2.566,300 mg/kg,–,inactive,inactive,–,Not Active,–,300 mg/kg,–,–,300 mg/kg,–,–,–,–,–,–,–
CCC1(C)CC(=O)N(Nc2ccc(Br)cc2)C1=O (stereo not given),2.024,300 mg/kg,–,inactive,–,–,Not Active,–,300 mg/kg,–,100 mg/kg,300 mg/kg,–,25%,75%,50%,50%,50%,–
CC1(C)CC(=O)N(Nc2ccc(Cl)cc2Cl)C1=O,2.179,100 mg/kg,–,–,–,–,–,–,–,100 mg/kg,–,100 mg/kg,–,inactive,–,inactive,–,–,inactive
CCCCC1(C)CC(=O)N(Nc2ccc(Cl)cc2)C1=O (stereo not given),2.638,–,inactive,inactive,inactive,–,Not Active,inactive,–,–,–,300 mg/kg,–,–,–,–,–,–,–
CCC1(CC)CC(=O)N(Nc2ccccc2Cl)C1=O,2.244,300 mg/kg,inactive,inactive,inactive,–,Not Active,–,–,–,–,100 mg/kg,–,–,–,–,–,–,–
CCCC1(C)CC(=O)N(Nc2ccc(Cl)cc2)C1=O (stereo not given),2.445,100 mg/kg,–,–,–,–,–,–,100 mg/kg,300 mg/kg,–,100 mg/kg,300 mg/kg,inactive,–,–,–,–,–
CCC1(CC)CC(=O)N(Nc2ccccc2)C1=O,1.826,–,inactive,inactive,inactive,–,Not Active,inactive,–,–,–,300 mg/kg,–,–,–,–,–,–,–
CCC1(C)CC(=O)N(Nc2ccccc2C)C1=O (stereo not given),1.864,–,–,inactive,inactive,–,–,inactive,300 mg/kg,–,–,100 mg/kg,100 mg/kg,–,–,–,–,–,–
CCC1(C)CC(=O)N(Nc2cccc(Cl)c2)C1=O (stereo not given),2.183,–,–,–,–,–,–,–,300 mg/kg,–,–,300 mg/kg,–,inactive,–,–,inactive,inactive,inactive
CNN1C(=O)CC(C)(C)C1=O,–,–,inactive,inactive,inactive,Not Active,Not Active,inactive,–,–,–,–,–,–,–,–,–,–,–
CCC1(C)CC(=O)N(Nc2ccc(Cl)cc2)C1=O (stereo not given),2.201,300 mg/kg,–,inactive,inactive,–,–,–,100 mg/kg,–,–,100 mg/kg,300 mg/kg,25%,inactive,–,25%,–,–

# Now from value to molecule, other results behind:
log K [2],Compound,Activity [1],Activity [3],Activity [4],Activity [5],Activity [6],Activity [7],Activity [8],Activity [9],Activity [10],Activity [11],Activity [12],Activity [13],Activity [14],Activity [15],Activity [16],Activity [17],Activity [18],Activity [19]
2.08,CC1(C)CC(=O)N(Nc2ccc(Cl)cc2)C1=O,100 mg/kg,–,–,–,–,–,–,100 mg/kg,300 mg/kg,300 mg/kg,300 mg/kg,300 mg/kg,–,–,–,–,–,–
1.642,Cc1ccc(NN2C(=O)CC(C)(C)C2=O)cc1,300 mg/kg,–,inactive,inactive,–,Not Active,–,300 mg/kg,–,–,100 mg/kg,–,–,–,–,–,–,–
2.364,CCCC1(C)CC(=O)N(Nc2ccccc2Cl)C1=O (stereo not given),300 mg/kg,–,inactive,inactive,–,Not Active,–,300 mg/kg,–,–,300 mg/kg,–,–,–,–,–,–,–
1.876,CC1(C)CC(=O)N(Nc2ccccc2Cl)C1=O,300 mg/kg,–,inactive,inactive,–,Not Active,–,100 mg/kg,–,–,30 mg/kg,–,–,–,–,–,–,–
2.896,CCCCC1(C)CC(=O)N(Nc2ccc(Cl)cc2Cl)C1=O (stereo not given),100 mg/kg,–,inactive,inactive,–,Not Active,–,100 mg/kg,–,–,100 mg/kg,–,–,–,–,–,–,–
2.221,CCC1(CC)CC(=O)N(Nc2ccc(Br)cc2)C1=O,–,inactive,inactive,inactive,Not Active,Not Active,inactive,–,–,–,–,–,–,–,–,–,–,–
1.695,CCC1(C)CC(=O)N(Nc2ccccc2)C1=O (stereo not given),300 mg/kg,–,–,–,–,–,–,300 mg/kg,–,–,100 mg/kg,–,inactive,–,–,–,inactive,inactive
2.173,O=C1C2CCCCC2C(=O)N1Nc1cccc(Cl)c1 (stereo not given),300 mg/kg,inactive,inactive,inactive,–,Not Active,–,–,–,–,300 mg/kg,–,–,–,–,–,–,–
1.928,CCC1(C)CC(=O)N(Nc2ccc(C)cc2)C1=O (stereo not given),300 mg/kg,–,inactive,inactive,–,Not Active,–,300 mg/kg,–,–,300 mg/kg,–,–,–,–,–,–,–
